Assay outcomes: PubChem, Johns Hopkins Ion Channel Center
TRPC4 block = inhibitors of mouse TRPC4 channel, primary screen, Fluo4 calcium, HEK293 TRPC4beta/mu-opioid cells; 300,000 tested, 0.39% active; DAMGO-evoked Fluo4 calcium flux; stronger effect = lower value; B-score at 10 µM;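 active means B-score over 3 SD under the library average, no early fluorescence shift, positive overall ratio signal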
Target sequence (Q9QUQ5 whole entry, looked up): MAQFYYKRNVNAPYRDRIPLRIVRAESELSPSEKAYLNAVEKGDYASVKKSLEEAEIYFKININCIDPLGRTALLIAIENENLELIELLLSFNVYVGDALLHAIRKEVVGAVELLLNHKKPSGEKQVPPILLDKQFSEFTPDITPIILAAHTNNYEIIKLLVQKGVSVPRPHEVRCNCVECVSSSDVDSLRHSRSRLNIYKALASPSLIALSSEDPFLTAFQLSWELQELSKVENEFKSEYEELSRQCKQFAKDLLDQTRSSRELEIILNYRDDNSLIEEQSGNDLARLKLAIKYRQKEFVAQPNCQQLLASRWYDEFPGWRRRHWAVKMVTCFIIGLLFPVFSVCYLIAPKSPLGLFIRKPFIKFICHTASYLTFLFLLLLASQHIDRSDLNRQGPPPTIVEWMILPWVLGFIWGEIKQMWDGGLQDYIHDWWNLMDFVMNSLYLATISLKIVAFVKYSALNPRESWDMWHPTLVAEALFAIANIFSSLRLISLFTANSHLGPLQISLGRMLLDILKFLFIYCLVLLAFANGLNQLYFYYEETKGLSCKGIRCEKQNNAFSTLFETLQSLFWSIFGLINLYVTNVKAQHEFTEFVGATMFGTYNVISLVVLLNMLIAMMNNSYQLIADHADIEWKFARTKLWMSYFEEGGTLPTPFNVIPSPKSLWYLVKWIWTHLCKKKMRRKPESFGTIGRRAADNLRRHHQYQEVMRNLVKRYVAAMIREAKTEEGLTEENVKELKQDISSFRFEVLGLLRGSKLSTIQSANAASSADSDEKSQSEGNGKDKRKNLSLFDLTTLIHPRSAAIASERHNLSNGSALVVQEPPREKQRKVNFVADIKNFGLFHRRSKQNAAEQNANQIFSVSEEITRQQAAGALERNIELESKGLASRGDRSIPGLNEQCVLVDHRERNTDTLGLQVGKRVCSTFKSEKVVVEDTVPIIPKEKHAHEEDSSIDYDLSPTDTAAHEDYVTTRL
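Material: HEK293 cells with stable TRPC4beta plus mu-opioid receptor expression / Probe or stimulus: DAMGO in two steps, submaximal then maximal / Compound: single concentration per test compound / Technique: kinetic Fluo4 fluorescence imaging of calcium influx / Read-out: per-well B score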
TRPC6 act = mouse TRPC6 channel activators, primary screen, cell-based, HEK293, membrane potential dye; 310,000 tested, 0.13% active; B-score at 10 µM; HEK293-TRPC6 membrane potential dye fluorescence; stronger effect = higher value; Short transient receptor potential channel 6 (Mus musculus), Q61143; AID 2550, 2010;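 active means B-score of the integrated fluorescence ratio above library mean plus 3 SD, and starting fluorescence ratio within library mean plus 5 SD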;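 further: higher score means more depolarization so channel activation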
TRPC4 potent = positive allosteric modulators of TRPC4, primary screen, cell-based, mouse TRPC4beta, HEK293 mu-opioid, Fluo-4 calcium; Short transient receptor potential channel 4 (Mus musculus), Q9QUQ5; DAMGO EC20, Fluo-4 Ca2+ flux; stronger effect = higher value; B-score at 10 µM; 310,000 tested, 0.42% active;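 active means B-score of calcium response area above 5 SD of library B-scores, with initial fluorescence ratio within 5 SD of library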
TRPC4 act = activators of mouse TRPC4 channel, primary screen, Fluo4 calcium, HEK293 TRPC4beta/mu-opioid cells; B-score at 10 µM; Fluo4 calcium fluorescence; stronger effect = higher value; 310,000 tested, 0.49% active; Short transient receptor potential channel 4 (Mus musculus), Q9QUQ5;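 active means B-score above 5 SD of library B-scores, and initial fluorescence ratio not above library mean plus 5 SD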;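 further: positive B-score marks a calcium rise read as TRPC4 activation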
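Assay system – TRPC4beta and mu-opioid receptor HEK293 stable cells · Measured by – Fluo4 fluorescence, kinetic · Schedule – dye loading 45 min room temperature, 110 s kinetic read · Read-out – B-scored integrated calcium fluorescence ratio · Controls – buffer and maximal DAMGO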
TRPC6 inh = mouse TRPC6 channel inhibitors, primary screen, cell-based, HEK293, membrane potential dye; Short transient receptor potential channel 6 (Mus musculus), Q61143; ACh-evoked depolarization; stronger effect = lower value; B-score at 10 µM; 310,000 tested, 1.1% active; AID 2553, 2010;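 active means B-score under library mean minus 3 SD, initial fluorescence not abnormally high, positive integrated signal ratio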;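 further: B-score derived from integrated fluorescence ratio over the kinetic read; more negative B-score means stronger inhibition of depolarization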
TRPC4 sel inh 2 = mouse TRPC4 off-target activity of TRPC6 inhibitors, second screen | shares compounds with TRPC6 inh | HEK293 TRPC4/MOR, membrane potential dye fluorescence; channel activated by saturating DAMGO dose | inhibition, % at 10 µM | 920 tested, 42% active | AID 2776;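 active means compounds whose fluorescence signal differed from control wells by over 3 SD, either direction, in both duplicate plates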
TRPC4 spec = mouse TRPC4 modulation by TRPC6 hits, confirmation, selectivity assay for TRPC6 inhibitor project, cell-based, HEK293 TRPC4/mu-opioid, membrane potential dye; shares compounds with TRPC6 inh; membrane potential fluorescence; activity change, negative = inhibition, % at 10 µM; 920 tested, 61% active; AID 2777, 2010;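 active means rise or fall in signal beyond 3 SD of buffer-only wells in both replicate plates, either sign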;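 further: integrated kinetic ratio of fluorescence range over baseline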
HEK293 MPD ctr 2-1 = nonspecific membrane potential effects, parental HEK293, confirmation, counter-screen for TRPC6 inhibitor project, cell-based, second counter screen; shares compounds with TRPC6 inh; parental HEK293 membrane potential dye fluorescence; maximal acetylcholine challenge after compound addition; signal change vs control, % at 10 µM; 920 tested, 31% active; AID 2779, 2010;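 active means membrane potential signal moving either way by over 3 SD of the maximum-effect control, in both duplicate plates, meaning non-specific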
HEK293 MPD ctr-1 = membrane potential modulation in parental HEK293, confirmation, counter-screen for TRPC6 inhibitor project, cell-based; membrane potential signal change, % at 10 µM; shares compounds with TRPC6 inh; AID 2780, 2010; 920 tested, 60% active; parental HEK293 membrane potential dye fluorescence;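 active means membrane potential signal shifting up or down by more than 3 SD of buffer-only wells, on both duplicate plates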
HEK293 MPD ctr-2 = parental HEK293 membrane potential modulation, confirmation, counter-screen for TRPC6 modulator project, cell-based; shares compounds with TRPC6 inh; 2,400 tested, 51% active; membrane potential signal change, % at 10 µM; membrane potential dye fluorescence;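 active means membrane potential signal moves up or down beyond 5 SD from buffer-only wells, on both duplicate plates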
HEK293 MPD ctr 2-2 = second counter-screen for TRPC6 modulators: effect in parental HEK293 cells; membrane potential dye fluorescence; after compound, maximal acetylcholine stimulation; shares compounds with TRPC6 inh; AID 488926; inhibition, % at 10 µM; 2,400 tested, 14% active;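 active means membrane potential signal drops by more than 5 SD from the mean control signal, in both duplicate plates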
TRPC4/MOR mod = TRPC4 modulation by TRPC6 hit compounds, confirmation, selectivity assay for TRPC6 modulator project, cell-based, HEK293 TRPC4/mu-opioid, membrane potential dye, mouse. shares compounds with TRPC6 inh. membrane potential fluorescence. percent change from control (negative = decrease, positive = increase), % at 10 µM. 2,400 tested, 69% active;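 active means membrane potential signal moved up or down beyond 5 SD of buffer control wells, in both duplicate plates, actives on both sides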
TRPC4 ctr inh 2 = second selectivity test of TRPC6 modulators against mouse TRPC4 | AID 488928 | 2,400 tested, 55% active | inhibition, % at 10 µM | shares compounds with TRPC6 inh | HEK293 TRPC4/mu-opioid, membrane potential dye fluorescence; stimulated with maximal-effect DAMGO;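 active means drop in membrane potential signal beyond 5 SD of the control wells in both duplicate plates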;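 further: TRPC4 counter screen for TRPC6 hits run under conditions tuned for TRPC6 not TRPC4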
TRPC6 block conf = mouse TRPC6 channel inhibitors, confirmation, HEK293 cells, membrane potential dye, duplicate | 3,300 tested, 43% active | shares compounds with TRPC6 inh | ACh-evoked depolarization | inhibition, % at 10 µM;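 active means fluorescence ratio falls more than 5 SD below the full-stimulation control mean, in both duplicate runs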;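 further: integrated fluorescence ratio of peak minus minimum over baseline after agonist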
TRPC6 act conf = mouse TRPC6 channel activators, confirmation, HEK293 cells, membrane potential dye, duplicate; shares compounds with TRPC6 inh; HEK293-TRPC6 membrane potential dye fluorescence, FDSS; activation, % at 10 µM; 2,800 tested, 11% active; AID 488961, 2010;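 active means ratio signal rise beyond 5 SD above unstimulated control wells' mean, seen in both duplicate runs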
Numbers stand for hits; i = inactive; nt = no result given. Only some compounds are listed: those with a hit (about 2.3% of all), similar ones and a draw of the others.

SMILES | TRPC4 block | TRPC6 act | TRPC4 potent | TRPC4 act | TRPC6 inh | HEK293 MPD ctr-2 | HEK293 MPD ctr 2-2 | TRPC4/MOR mod | TRPC4 ctr inh 2 | TRPC6 block conf | TRPC6 act conf | others
Cc1cc(N2CCN(c3ccc(C(F)(F)F)cc3[N+](=O)[O-])CC2)c2ccccc2n1 | i | i | i | i | -6.3 | i | i | -12% | 67% | i | i
COC(=O)c1cc(-c2ccc(Cl)cc2)n[nH]1 | i | i | i | i | i | nt | nt | nt | nt | nt | nt
Cc1cccc2sc(N(CCCN(C)C)C(=O)c3ccc(Cl)s3)nc12 | i | i | i | i | -6.61 | nt | nt | nt | nt | 67.3% | i | TRPC4 sel inh 2=42.5%;TRPC4 spec=-14.3%;HEK293 MPD ctr 2-1=i;HEK293 MPD ctr-1=i
CCOC(=O)c1ccc(-n2c(CN(CC)CC)nc3ccc([N+](=O)[O-])cc3c2=O)cc1 | i | i | i | i | i | nt | nt | nt | nt | nt | nt
Cc1cc(C)cc(-n2c(C)c3c(C)nnc(C)c3c2C)c1 | i | i | i | i | -7.6 | nt | nt | nt | nt | i | i | TRPC4 sel inh 2=54%;TRPC4 spec=-19%;HEK293 MPD ctr 2-1=i;HEK293 MPD ctr-1=-216%
CCc1cc(C(=O)OCC(=O)N2CCC(c3ccccc3)=N2)sc1C | i | i | i | i | i | nt | nt | nt | nt | nt | nt
CC1=CC(C)(C)N(C(=O)CCl)c2cc(C)ccc21 | i | i | i | i | i | nt | nt | nt | nt | nt | nt
COC(=O)c1ccc(-c2noc(CN3CCCCC3c3nccn3C)n2)cc1 (stereo not drawn) | i | i | i | i | -5.1 | 164% | i | 38% | 36% | 43% | nt
CNC(=O)c1cc(C(=O)c2ccc(F)cc2C(F)(F)F)c[nH]1 | i | i | i | i | i | nt | nt | nt | nt | nt | nt
Nc1ccc(C(=O)Nc2ccc(NC(=O)c3ccco3)c(O)c2)cc1 | i | i | i | i | i | nt | nt | nt | nt | nt | nt
Oc1ccc(-c2[nH]ncc2-c2ccc(Cl)cc2)c(O)c1 | i | i | i | i | -7.4 | -74% | i | -22% | 79% | 46% | i
CN1CCc2cc3c(c4c2[C@H]1[C@H](O)c1ccccc1-4)OCO3 | i | i | i | i | -5.09 | i | i | -23.5% | 47.5% | i | i
